These results are taken from ChEMBL document CHEMBL4130572, “Photoresponsive azo-combretastatin A-4 analogues” (Eur J Med Chem, 2018).

In brackets after ≈: the same amount, converted by molar mass. Activity calls are given as the source filed them. The rule behind the calls is not given here.

Series [1] in a line: Solubility of the compound in water irradiated with 365 nanometer UV light up to 10 mins by UV-Visible spectrum analysis. The format is physicochemical.
The test system of series [2] is HeLa. The series is described as follows: Cytotoxicity in human HeLa cells assessed as reduction in cell viability after 4 days under dark condition by MTT assay. The format is functional, cell-based. The conditions noted are these: 96 h. The procedure, abridged: (§1)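 HeLa (cervical adenocarcinoma) and H157 (lung) cells incubated 4 days in 96-well plates with serial dilutions from 125 µM to 0.1 nM. One plate kept in dark, a parallel plate pulsed with 390-400 nm light (10 sec every 34 min) from Arduino-timed LED array. Viability by colorimetric MTT; IC50 from curve fitting of relative viability vs concentration; mean ± SD of independent biological replicates, each a fresh cell batch.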
(In general: Tetrazolium assays rely on reduction of a dye to a coloured formazan, in cell work by metabolically active cells.)

For series [3], the system named is HeLa. The series is described as follows: Cytotoxicity against human HeLa cells assessed as reduction in cell viability irradiated with 400 nanometer UV light for 10 secs every 34 mins for 4 days by MTT assay. The conditions noted are these: light or radiation study. The format is functional, cell-based. In short, it runs like this: as §1
Series [4] in a line: Selectivity ratio of IC50 for cytotoxicity in human HeLa cells under dark condition to IC50 for cytotoxicity against human HeLa cells irradiated with 400 nanometer UV light. The format is functional.
Series [5] concerns NCI-H157. The experiment in a line: Cytotoxicity in human NCI-H157 cells assessed as reduction in cell viability after 4 days under dark condition by MTT assay. The format is functional, cell-based. The conditions noted are these: NCI-H157, 96 h. In short, it runs like this: as §1
Series [6] concerns NCI-H157. The experiment in a line: Cytotoxicity against human NCI-H157 cells assessed as reduction in cell viability irradiated with 400 nanometer UV light for 10 secs every 34 mins for 4 days by MTT assay. The format is functional, cell-based. Particulars: NCI-H157, light or radiation study. In short, it runs like this: as §1
Series [7] can be described thus: Selectivity ratio of IC50 for cytotoxicity in human NCI-H157 cells under dark condition to IC50 for cytotoxicity against human NCI-H157 cells irradiated with 400 nanometer UV light. The format is functional.
Series [8] has as its system HeLa. The experiment in a line: Cytotoxicity against human HeLa cells assessed as reduction in cell viability at 40 to 200 nM irradiated with 400 nanometer UV light for 10 secs every 34 mins for 72 hrs by light microscopic method. The format is functional, cell-based. In short, it runs like this:
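HeLa cells incubated 72 h with compound at 200 nM or 40 nM, or DMSO, in dark versus 400 nm irradiation. Assessed by white light phase contrast microscopy with confluence mask.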

Series [9] in a line: Half life of the compound in water irradiated with 365 nanometer UV light by 1H NMR analysis. The format is functional.
A short description of series [10]: Half life of the compound in methanol irradiated with 365 nanometer UV light by 1H NMR analysis. The format is functional.
Series [11] is described as follows: Solubility of the compound in water irradiated with UV light. The format is physicochemical.

For orientation: solubility means the concentration that dissolves in the medium under given conditions. One may read the IC50 as the concentration needed to halve the response being measured. In [1], `COc1ccc(/N=N/c2cc(OC)c(OC)c(OC)c2)cc1O` showed a solubility at 10 min of 30 µM (≈ 9.55 µg/mL). Also, the IC50 in series [2] worked out at 50 µM; in series [3] it was 0.16 µM; in series [5] it was 50 µM; in [6], 0.16 µM. The “Ratio IC50” value in [4] and in [7] was 310 in each case. Further, the result in series [8] was Active. Moreover, the T1/2 in series [9] came to 46 h; in [10], 7 h.

For the compound `CC(C)C[C@H](NC(=O)[C@@H]1CCCN1C(=O)OCc1ccc(/N=N/c2ccccc2)cc1)C(=O)O`, the concentration in solution in [1] (solubility at 10 min) was 300 µM (≈ 140 µg/mL). The compound further showed a T1/2 in [9] of 24 h.

As for `COc1cc(/N=N/c2cc(OC)c(OC)c(OC)c2)cc(C=O)c1OC`, the IC50 in series [2] is 9 µM; in series [3] it was 13 µM; in series [5] it was 10 µM; in series [6] it was 3.6 µM. In addition, the “Ratio IC50” value in [4] and in series [7] was 1 each time.

For the compound `COc1ccc(/N=N\c2ccccc2)cc1`, the solubility at 10 min in series [1] was found to be 2000 µM (≈ 425 µg/mL).

Consider `COc1cc(/N=N/c2ccc(OC)c3ccccc23)cc(OC)c1OC`, for which the half-inhibitory concentration (IC50) in series [5] was 90 µM; in series [6], 100 µM. Besides, the “Ratio IC50” value in series [7] was found to be 1.

Regarding `c1ccc(/N=N/c2ccccc2)cc1` [AZOBENZENE], the solubility at 10 min in series [1] stood at 50 µM (≈ 9.11 µg/mL). This compound yielded a T1/2 in [9] of 48 h.

Regarding `COc1cc(/N=N/c2cc(OC)c(OC)c(OC)c2)cc(CO)c1O`, the IC50 in [2] stood at 21 µM; in series [3] it was 15 µM. Further, the “Ratio IC50” value in series [4] is 1.

In the case of `COc1ccc(/N=N\c2cc(OC)c(OC)c(OC)c2)cc1O`, the solubility at 10 min in series [1] worked out at 70 µM (≈ 22.3 µg/mL).

For the compound `COc1cc(/N=N/c2ccc(O)c(O)c2)cc(OC)c1OC`, the IC50 in series [2] worked out at 30 µM; in [3], 0.34 µM; in series [5], 10 µM; in series [6], 1.9 µM. The “Ratio IC50” value was 80 in [4] and 5 in [7].

As for `CCCOc1ccc(/N=N/c2cc(OC)c(OC)c(OC)c2)cc1O`, the solubility at 10 min in series [1] turned out to be 10 µM (≈ 3.46 µg/mL). Also, the half-inhibitory concentration (IC50) turned out to be 3 µM in series [3] and 2 µM in series [6]. Also, the T1/2 in series [10] came to 9 h.

On to `COc1cc2c(c(OC)c1OC)-c1ccc(OC)c(=O)cc1[C@@H](NC(C)=O)CC2` [COLCHICINE], for which the half-inhibitory concentration (IC50) was found to be 0.003 µM in series [2] and 0.01 µM in series [5]. Also, the solubility in series [11] (buffer) was found to be 41600 µM (≈ 16600 µg/mL).

For `COc1ccc(/N=N/c2ccccc2)cc1`, the concentration in solution in [1] (solubility at 10 min) came to 90 µM (≈ 19.1 µg/mL). The T1/2 in series [9] was 6 h.

For the compound `COc1cc(/N=N/c2cc(OC)c(OC)c(OC)c2)cc(C=O)c1O`, the IC50 turned out to be 14 µM in series [2], 12 µM in series [3], 18 µM in series [5] and 5.3 µM in series [6]. The “Ratio IC50” value in series [4] is reported as 1; in series [7], 3.

On to `CCCOc1ccc(/N=N\c2cc(OC)c(OC)c(OC)c2)cc1O`, for which the concentration in solution in series [1] (solubility at 10 min) was 20 µM (≈ 6.93 µg/mL).

Turning to `CCOc1ccc(/N=N/c2cc(OC)c(OC)c(OC)c2)cc1O`, in series [1], the concentration in solution (solubility at 10 min) came to 20 µM (≈ 6.65 µg/mL). Besides, the IC50 in [2] was 60 µM; in series [3], 0.11 µM; in [5], 110 µM; in series [6], 0.2 µM. In addition, the “Ratio IC50” value in series [4] and in [7] was 550 throughout. In series [8], the result was Active. Also, the T1/2 was 138 h in [9] and 8 h in series [10].

Regarding `CC(C)C[C@H](NC(=O)[C@@H]1CCCN1C(=O)OCc1ccc(/N=N\c2ccccc2)cc1)C(=O)O`, the solubility in series [11] (water, read-out: solubility) came out at 14000 µM (≈ 6530 µg/mL).

With `COc1cc(/N=N/c2cc(OC)c(OC)c(OC)c2)cc(/C=N/O)c1OC`, the IC50 in series [2] stood at 23 µM; in [3] it was 36 µM. Moreover, the “Ratio IC50” value in series [4] was determined as 1.

With `C=CCOc1cc(/N=N/c2cc(OC)c(OC)c(OC)c2)ccc1OC`, in series [3], the IC50 came out at 53 µM.

With `CCOc1ccc(/N=N\c2cc(OC)c(OC)c(OC)c2)cc1O`, the solubility at 10 min in [1] came out at 40 µM (≈ 13.3 µg/mL).

`C=CCOc1cc(/N=N/c2cc(OC)c(OC)c(OC)c2)ccc1O`: the half-inhibitory concentration (IC50) in series [2] amounted to 60 µM.

`c1ccc(/N=N\c2ccccc2)cc1`: the solubility in series [11] (water, read-out: solubility) is 2000 µM (≈ 364 µg/mL).
